From ChEMBL document CHEMBL3804776, “Synthesis and Evaluation of Macrocyclic Peptide Aldehydes as Potent and Selective Inhibitors of the 20S Proteasome” (ACS Med Chem Lett, 2016)
One block for each molecule: values may come before it. Activity calls are given as the source filed them. No cut-off for these calls is given here. Residues, ends and D or L forms follow the SMILES beside them. *: point of attachment. Cbz = O=C(OCc1ccccc1)*

Experiments:
HeLa [1] = assay: Inhibition of 26S proteasome in IL1beta-induced human HeLa cells assessed as phosphorylation of IkappaBalpha at 20 uM preincubated for 2 hrs followed by IL1beta stimulation by Western blot analysis; type: cell-based
Summary of the method: (§1)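 HeLa human cervix carcinoma cells were pretreated with compound at 20 μM for 2 h, then stimulated with IL-1β. Read-outs were Western blot for IκBα phosphorylation (S32/36) and IκBα degradation, with β-actin as loading control, and EMSA for NF-κB DNA binding.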

[2] = biological target: T1, Calpain-2 catalytic subunit (Homo sapiens, UniProt P17655); assay: Inhibition of m-calpain (unknown origin) using Suc-LY-AMC as substrate by fluorometric assay
T1 sequence (P17655 whole entry): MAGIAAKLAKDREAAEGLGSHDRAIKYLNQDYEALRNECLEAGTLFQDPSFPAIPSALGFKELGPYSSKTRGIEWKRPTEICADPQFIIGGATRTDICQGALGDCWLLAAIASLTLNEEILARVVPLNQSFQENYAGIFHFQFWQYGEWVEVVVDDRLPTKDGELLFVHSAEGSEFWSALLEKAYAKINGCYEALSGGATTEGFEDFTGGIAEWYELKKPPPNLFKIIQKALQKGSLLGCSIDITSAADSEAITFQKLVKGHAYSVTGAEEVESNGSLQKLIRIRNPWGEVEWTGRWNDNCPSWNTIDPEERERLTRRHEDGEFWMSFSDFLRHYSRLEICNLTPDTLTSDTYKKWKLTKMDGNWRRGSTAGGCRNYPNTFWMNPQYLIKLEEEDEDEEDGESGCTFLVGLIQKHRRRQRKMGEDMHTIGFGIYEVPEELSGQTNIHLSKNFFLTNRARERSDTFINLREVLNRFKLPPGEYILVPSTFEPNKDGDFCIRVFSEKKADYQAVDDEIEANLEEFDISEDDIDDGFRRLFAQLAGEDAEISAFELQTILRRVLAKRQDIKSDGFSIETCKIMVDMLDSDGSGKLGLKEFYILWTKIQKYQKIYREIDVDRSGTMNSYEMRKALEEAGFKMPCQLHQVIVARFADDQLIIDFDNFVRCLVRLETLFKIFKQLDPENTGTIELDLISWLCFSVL

HeLa [3] = assay: Inhibition of 26S proteasome in IL1beta-induced human HeLa cells assessed as reduction in IkappaBalpha degradation at 20 uM preincubated for 2 hrs followed by IL1beta stimulation by Western blot analysis; type: cell-based; summary of the method: as §1
HeLa [4] = assay: Inhibition of 26S proteasome in TNFalpha-induced human HeLa cells assessed as accumulation of phosphorylated IkappaBalpha at 300 nM to 20 uM preincubated for 2 hrs followed by TNFalpha stimulation by Western blot analysis; type: cell-based
Summary of the method: (§2)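 Dose-response in HeLa cells: compound at 0.1, 0.3, 1, 3, 10 and 20 μM before TNFα stimulation, with handling as in the single-dose experiment. Accumulation of phospho-IκBα (S32/36) was measured by Western blot with β-actin as loading control. NF-κB DNA binding was measured by EMSA.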

HeLa [5] = assay: Inhibition of 26S proteasome in TNFalpha-induced human HeLa cells assessed as reduction in NFkappaB-DNA binding at 300 nM to 20 uM preincubated for 2 hrs followed by TNFalpha stimulation by EMSA; type: cell-based; summary of the method: as §2
[6] = Inhibition of chymotrypsin-like activity of rabbit 20S proteasome using Suc-LLVY-AMC substrate incubated at 37 degC by fluorometric assay; set-up: species or system Oryctolagus cuniculus
HeLa [7] = assay: Inhibition of 26S proteasome in IL1beta-induced human HeLa cells assessed as reduction in IkappaBalpha degradation at 300 nM to 20 uM preincubated for 2 hrs followed by IL1beta stimulation
HeLa [8] = assay: Inhibition of 26S proteasome in TNFalpha-induced human HeLa cells assessed as phosphorylation of IkappaBalpha at 20 uM preincubated for 2 hrs followed by TNFalpha stimulation by Western blot analysis; type: cell-based
Summary of the method: (§3)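 HeLa cells were preincubated for 2 h with 20 μM compound before TNFα stimulation. IκBα S32/36 phosphorylation and IκBα levels were assessed by Western blot (β-actin loading control). NF-κB DNA binding was measured by electrophoretic mobility shift assay.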

[9] = Selectivity ratio of Ki for m-calpain (unknown origin) to Ki for chymotrypsin-like activity of rabbit 20S proteasome
[10] = Inhibition of trypsin-like activity of rabbit 20S proteasome using Cbz-ARR-AMC substrate incubated at 37 degC by fluorometric assay; set-up: species or system Oryctolagus cuniculus
HeLa [11] = assay: Inhibition of 26S proteasome in IL1beta-induced human HeLa cells assessed as reduction in NFkappaB-DNA binding at 20 uM preincubated for 2 hrs followed by IL1beta stimulation by EMSA; type: cell-based; summary of the method: as §1
Cathepsin B [12] = biological target: T2, Cathepsin B (Homo sapiens, UniProt P07858); assay: Inhibition of human liver cathepsin B using Cbz-RR-AMC as substrate by fluorometric assay
Homo sapiens = species: Homo sapiens; assay: Inhibition of chymotrypsin (unknown origin) using Suc-LLVY-AMC as substrate at 100 uM by fluorometric assay
Summary of the method: (§4)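 Fluorometric kinetic enzyme assay run at a single inhibitor concentration of 100 μM. The outcome was scored as whether inhibition occurred at that concentration.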

HeLa [13] = assay: Inhibition of 26S proteasome in TNFalpha-induced human HeLa cells assessed as reduction in IkappaBalpha degradation at 20 uM preincubated for 2 hrs followed by TNFalpha stimulation by Western blot analysis; type: cell-based; summary of the method: as §3
Oryctolagus cuniculus [14] = species: Oryctolagus cuniculus; assay: Inhibition of PGPH-like activity of rabbit 20S proteasome using Cbz-LLE-AMC substrate at 100 uM incubated at 37 degC by fluorometric assay; summary of the method: as §4
HeLa [15] = assay: Inhibition of 26S proteasome in TNFalpha-induced human HeLa cells assessed as reduction in NFkappaB-DNA binding at 20 uM preincubated for 2 hrs followed by TNFalpha stimulation by EMSA; type: cell-based; summary of the method: as §3
[16] = biological target: T3, Calpain-2 catalytic subunit (Homo sapiens) (UniProt P17655); assay: Inhibition of m-calpain (unknown origin) using Suc-LY-AMC as substrate at 100 uM by fluorometric assay; summary of the method: as §4
T3 sequence (whole entry): T1 sequence (P17655 whole entry)

Cathepsin B [17] = biological target: T2, Cathepsin B; assay: Inhibition of human liver cathepsin B using Cbz-RR-AMC as substrate at 100 uM by fluorometric assay; summary of the method: as §4
[18] = Selectivity ratio of Ki for human liver cathepsin B to Ki for chymotrypsin-like activity of rabbit 20S proteasome
Oryctolagus cuniculus [19] = species: Oryctolagus cuniculus; assay: Inhibition of trypsin-like activity of rabbit 20S proteasome using Cbz-ARR-AMC substrate at 100 uM incubated at 37 degC by fluorometric assay; summary of the method: as §4
[20] = Inhibition of PGPH-like activity of rabbit 20S proteasome using Cbz-LLE-AMC substrate incubated at 37 degC by fluorometric assay; set-up: species or system Oryctolagus cuniculus

SMILES: CC(C)C[C@@H](C=O)NC(=O)[C@@H]1Cc2ccc(cc2)Oc2cc(ccc2[N+](=O)[O-])C[C@H](NC(=O)OCc2ccccc2)C(=O)N[C@@H](CC(C)C)C(=O)N1
inhibition (HeLa [1]): Active
Ki [2]: 2.03 µM
inhibition (HeLa [3]): Active
inhibition (HeLa [4]): Active
inhibition (HeLa [5]): Active
Ki [6]: 0.241 µM
inhibition (HeLa [7]): Active
inhibition (HeLa [8]): Active
Ratio Ki [9]: 8
Ki [10]: 8.04 µM
inhibition (HeLa [11]): Active
Ki (Cathepsin B [12]): 3.05 µM
inhibition (Homo sapiens): inactive
inhibition (HeLa [13]): Active
inhibition (Oryctolagus cuniculus [14]): inactive
inhibition (HeLa [15]): Active

SMILES: COc1ccc(C[C@@H]2NC(=O)[C@@H](NC(=O)OCc3ccccc3)Cc3ccc([N+](=O)[O-])c(c3)Oc3ccc(cc3)C[C@@H](C(=O)N[C@H](C=O)CC(C)C)NC2=O)cc1
inhibition (HeLa [1]): Active
Ki [2]: 2.98 µM
inhibition (HeLa [3]): Active
Ratio Ki [18]: 550
inhibition (HeLa [4]): Active
inhibition (HeLa [5]): Active
Ki [6]: 0.0545 µM
inhibition (HeLa [7]): Active
inhibition (HeLa [8]): Active
Ratio Ki [9]: 55
inhibition (HeLa [11]): Active
Ki (Cathepsin B [12]): 30.3 µM
inhibition (Homo sapiens): inactive
inhibition (HeLa [13]): Active
inhibition (Oryctolagus cuniculus [14]): inactive
inhibition (Oryctolagus cuniculus [19]): inactive
inhibition (HeLa [15]): Active

SMILES: COc1ccc(C[C@H](NC(=O)[C@H](Cc2ccccc2)NC(=O)OCc2ccccc2)C(=O)N[C@@H](Cc2ccccc2)C(=O)N[C@H](C=O)CC(C)C)cc1 (Cbz-FY(Me)FL-aldehyde)
Ki [2]: 1.71 µM
Ratio Ki [18]: 80
Ki [6]: 0.028 µM
Ratio Ki [9]: 61
Ki (Cathepsin B [12]): 2.29 µM
inhibition (Homo sapiens): inactive

Second part, led by results:

Ki [6]: 0.024 µM
inhibition [16]: inactive
inhibition (Cathepsin B [17]): inactive
inhibition (Homo sapiens): inactive
SMILES: CC(C)C[C@H](NC(=O)[C@H](Cc1ccccc1)NC(=O)c1cnccn1)B(O)O [BORTEZOMIB]

Ki [6]: 0.0255 µM
inhibition [16]: inactive
inhibition (Cathepsin B [17]): inactive
inhibition (Homo sapiens): inactive
SMILES: CC(C)C[C@H](NC(=O)[C@H](CCc1ccccc1)NC(=O)CN1CCOCC1)C(=O)N[C@@H](Cc1ccccc1)C(=O)N[C@@H](CC(C)C)C(=O)[C@@]1(C)CO1 [CARFILZOMIB]

Ki [20]: 3.7 µM
Ki [2]: 0.653 µM
Ratio Ki [18]: 4
Ki [6]: 0.0635 µM
Ratio Ki [9]: 10
Ki (Cathepsin B [12]): 0.23 µM
inhibition (Homo sapiens): inactive
inhibition (Oryctolagus cuniculus [19]): inactive
SMILES: CC(C)C[C@@H](C=O)NC(=O)[C@H](CC(C)C)NC(=O)[C@H](CC(C)C)NC(=O)OCc1ccccc1 [MG-132] (Cbz-Leu-Leu-Leu-aldehyde)
inhibition (HeLa [1]): Active
inhibition (HeLa [3]): Active
inhibition (HeLa [4]): Active
inhibition (HeLa [5]): Active
inhibition (HeLa [7]): Active
inhibition (HeLa [8]): Active
inhibition (HeLa [11]): Active
inhibition (HeLa [13]): Active
inhibition (HeLa [15]): Active
